Data taken from ChEMBL document CHEMBL1141534, “Synthesis of all stereoisomers of 3-hydroxypipecolic acid and 3-hydroxy-4,5-dehydropipecolic acid and their evaluation as glycosidase inhibitors” (Bioorg Med Chem Lett, 2008).

Assays:
Escherichia coli = test: Inhibition of Escherichia coli beta-glucuronidase; parameters: concentration or dose not given beside the values; settings: concentration not given here
Summary of the method: (§1)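 Enzyme activity was measured with the matching p-nitrophenyl glycoside as substrate at 10 mM, at each enzyme's optimum pH, with a suitable amount of enzyme per reaction. For line 4, the α-N-acetylgalactosaminidase came from chicken liver.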

[1] = molecular target: T1, Beta-glucuronidase (Bos taurus) (UniProt A3KMY8); test: Inhibition of bovine liver beta-glucuronidase; parameters: concentration or dose not given beside the values; settings: concentration not given here; summary of the method: as §1
T1 sequence (whole entry): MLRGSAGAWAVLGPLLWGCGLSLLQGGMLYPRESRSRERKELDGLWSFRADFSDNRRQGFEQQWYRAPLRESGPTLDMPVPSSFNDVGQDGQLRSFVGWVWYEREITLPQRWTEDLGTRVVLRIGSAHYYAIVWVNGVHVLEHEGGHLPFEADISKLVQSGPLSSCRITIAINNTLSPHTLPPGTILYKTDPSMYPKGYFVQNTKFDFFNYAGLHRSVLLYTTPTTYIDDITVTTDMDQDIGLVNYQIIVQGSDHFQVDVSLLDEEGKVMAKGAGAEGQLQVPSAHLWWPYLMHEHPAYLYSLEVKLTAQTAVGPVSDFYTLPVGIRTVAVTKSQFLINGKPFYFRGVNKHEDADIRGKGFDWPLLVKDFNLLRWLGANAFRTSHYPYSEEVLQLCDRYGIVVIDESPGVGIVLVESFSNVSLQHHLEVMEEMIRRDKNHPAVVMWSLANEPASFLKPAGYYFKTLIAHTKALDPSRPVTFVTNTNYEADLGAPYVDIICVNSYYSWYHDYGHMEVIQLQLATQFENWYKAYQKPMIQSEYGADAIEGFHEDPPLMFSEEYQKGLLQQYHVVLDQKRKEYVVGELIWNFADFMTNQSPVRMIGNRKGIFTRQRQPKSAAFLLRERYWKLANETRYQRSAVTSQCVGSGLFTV

[2] = test system: alpha-N-acetylgalactosaminidase (Gallus gallus); test: Inhibition of chick liver alpha-N-acetylgalactosaminidase; parameters: concentration or dose not given beside the values; settings: concentration not given here
Bos taurus = organism: Bos taurus; test: (§2) Inhibition of bovine kidney beta-N-acetylglucosaminidase; parameters: concentration or dose not given beside the values; settings: concentration not given here; summary of the method: as §1
[3] = as §2; parameters: species or system Bos taurus; summary of the method: as §1

| Compound | inhibition (Escherichia coli) | inhibition [1] | inhibition [2] | inhibition (Bos taurus) | IC50 [3] |
| --- | --- | --- | --- | --- | --- |
| O=C(O)[C@@H]1NCC=C[C@H]1O | 0.9% | 0.2% | 3.2% | 15% |  |
| O=C(O)[C@@H]1NCC=C[C@@H]1O | 0.9% | 10% | 1.3% | 0.8% |  |
| O=C(O)[C@H]1NCC=C[C@H]1O | 3.3% | 8.6% | 0.2% | 7.3% |  |

Next, values leading:

| inhibition (Escherichia coli) | inhibition [1] | inhibition [2] | inhibition (Bos taurus) | IC50 [3] | Compound |
| --- | --- | --- | --- | --- | --- |
| 31% | 0.89% | 5.2% | 38% |  | O=C(O)[C@H]1NCCC[C@@H]1O |
| 23% | 15% | 3.2% | 47% |  | O=C(O)[C@@H]1NCCC[C@@H]1O |
| 2% | 19% | 25% | 58% | 720 µM | O=C(O)[C@H]1NCC=C[C@@H]1O |
| 20% | 0.62% | 1.3% | 32% |  | O=C(O)[C@@H]1NCCC[C@H]1O |
| 24% | 0.18% | 2.5% | 20% |  | O=C(O)[C@H]1NCCC[C@H]1O |
